The text below walks through data of ChEMBL document CHEMBL2086325, “Suppression of autoimmune arthritis by Celastrus-derived Celastrol through modulation of pro-inflammatory chemokines” (Bioorg Med Chem, 2012).

For assay [1], the system named is Rattus norvegicus. Put plainly: Antiarthritic effect in Lewis rat adjuvant-induced arthritis model serum assessed as reduction in RANTES production at 200 ug, ip starting from arthritis onset and continued uninterrupted until study end by cytokine multiplex assay. It counts as functional, organism-based. A digest of the protocol:
(§1)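 Arthritic Lewis rats (Mtb 1.5 mg s.c. in mineral oil) were given 200 μg/rat i.p. daily from onset until the day before harvest; controls received DMSO/PBS vehicle. On d 18, blood was taken by cardiac puncture after euthanasia and serum stored at −80 °C. Serum pooled from 4 rats was assayed in triplicate by multiplex.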

The subject of assay [2] is Rattus norvegicus. Put plainly: Antiarthritic effect in Lewis rat adjuvant-induced arthritis model serum assessed as reduction in IL-1beta production at 200 ug, ip starting from arthritis onset and continued uninterrupted until study end by cytokine multiplex assay. The assay is classed as functional, organism-based. In outline: as §1
The test system of assay [3] is Rattus norvegicus. Put plainly: Antiarthritic effect in Lewis rat adjuvant-induced arthritis model serum assessed as reduction in IL6 production at 200 ug, ip starting from arthritis onset and continued uninterrupted until study end by cytokine multiplex assay. The assay is classed as functional, organism-based. In outline:
as §1

Assay [4] concerns Rattus norvegicus. Put plainly: Antiarthritic effect in Lewis rat adjuvant-induced arthritis model lymph node cells restimulated with sonicated Mtb post isolation assessed as reduction in RANTES production at 200 ug, ip starting from arthritis onset and continued uninterrupted until study end by cytokine multiplex assay. It counts as functional, organism-based. In outline:
(§2)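 Male Lewis rats were immunized s.c. with heat-killed Mtb H37Ra (1.5 mg/rat) in mineral oil. From arthritis onset they received 200 μg/rat i.p. daily (DMSO stock diluted in PBS); controls got 1.2% DMSO in PBS. On d 18, draining lymph node or synovial-infiltrating cells were cultured at 1.5 × 10^6/well in 2% FBS medium ± sonicated Mtb (10 μg/ml) for 24 h. Supernatants were analysed by multiplex.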

The subject of assay [5] is Rattus norvegicus. Put plainly: Antiarthritic effect in Lewis rat adjuvant-induced arthritis model lymph node cells restimulated with sonicated Mtb post isolation assessed as reduction in IL-1beta production at 200 ug, ip starting from arthritis onset and continued uninterrupted until study end by cytokine multiplex assay. It counts as functional, organism-based. In outline:
as §2

For assay [6], the system named is Rattus norvegicus. Put plainly: Antiarthritic effect in Lewis rat adjuvant-induced arthritis model synovial infiltrating cells restimulated with sonicated Mtb post isolation assessed as reduction in RANTES production at 200 ug, ip starting from arthritis onset and continued uninterrupted until study end by cytokine multiplex assay. The assay is classed as functional, organism-based. In outline: as §2

In assay [7] the test system is Rattus norvegicus. Put plainly: Antiarthritic effect in Lewis rat adjuvant-induced arthritis model synovial infiltrating cells restimulated with sonicated Mtb post isolation assessed as reduction in TNFalpha production at 200 ug, ip starting from arthritis onset and continued uninterrupted until study end by cytokine multiplex assay. It counts as functional, organism-based. In outline:
as §2

The subject of assay [8] is Rattus norvegicus. Put plainly: Antiarthritic effect in Lewis rat adjuvant-induced arthritis model synovial infiltrating cells restimulated with sonicated Mtb post isolation assessed as reduction in IL6 production at 200 ug, ip starting from arthritis onset and continued uninterrupted until study end by cytokine multiplex assay. The assay is classed as functional, organism-based. In outline:
as §2

The test system of assay [9] is Rattus norvegicus. Put plainly: Antiarthritic effect in Lewis rat adjuvant-induced arthritis model synovial infiltrating cells restimulated with sonicated Mtb post isolation assessed as reduction in MIP-1alpha production at 200 ug, ip starting from arthritis onset and continued uninterrupted until study end by cytokine multiplex assay. It counts as functional, organism-based. In outline:
as §2

The species named for assay [10] is Rattus norvegicus. The assay is described as follows: Antiarthritic effect in sonicated Mtb-stimulated spleen adherent cells isolated from Lewis rat adjuvant-induced arthritis model assessed as reduction in GRO/KC production pre-incubated with compound for 30 mins before stimulation with sonicated-Mtb for 48 hrs by multiplex assay. It counts as functional, tissue-based.

The species named for assay [11] is Rattus norvegicus. The assay is described as follows: Antiarthritic effect in sonicated Mtb-stimulated spleen adherent cells isolated from Lewis rat adjuvant-induced arthritis model assessed as reduction in MIP-1alpha production pre-incubated with compound for 30 mins before stimulation with sonicated-Mtb for 48 hrs by multiplex assay. The assay is classed as functional, tissue-based.

The species named for assay [12] is Rattus norvegicus. Put plainly: Antiarthritic effect in sonicated Mtb-stimulated spleen adherent cells isolated from Lewis rat adjuvant-induced arthritis model assessed as reduction in RANTES production pre-incubated with compound for 30 mins before stimulation with sonicated-Mtb for 48 hrs by multiplex assay. It counts as functional, tissue-based.
For assay [13], the species on record is Rattus norvegicus. Put plainly: Antiarthritic effect in sonicated Mtb-stimulated spleen adherent cells isolated from Lewis rat adjuvant-induced arthritis model assessed as reduction in TNFalpha production pre-incubated with compound for 30 mins before stimulation with sonicated-Mtb for 48 hrs by multiplex assay. The assay is classed as functional, tissue-based.

The species named for assay [14] is Rattus norvegicus. The assay is described as follows: Antiarthritic effect in sonicated Mtb-stimulated spleen adherent cells isolated from Lewis rat adjuvant-induced arthritis model assessed as reduction in IL6 production pre-incubated with compound for 30 mins before stimulation with sonicated-Mtb for 48 hrs by multiplex assay. The assay is classed as functional, tissue-based.

The species entered for assay [15] is Rattus norvegicus. Put plainly: Antiarthritic effect in IL-1beta-stimulatedspleen adherent cells isolated from Lewis rat adjuvant-induced arthritis model assessed as reduction in GRO/KC production pre-incubated with compound for 30 mins before stimulation with IL-1beta for 48 hrs by multiplex assay. To be noted: Spleen. It counts as functional, tissue-based.

The species named for assay [16] is Rattus norvegicus. The assay is described as follows: Antiarthritic effect in IL-1beta-stimulatedspleen adherent cells isolated from Lewis rat adjuvant-induced arthritis model assessed as reduction in MCP1 production pre-incubated with compound for 30 mins before stimulation with IL-1beta for 48 hrs by multiplex assay. To be noted: Spleen. It counts as functional, tissue-based.

The species entered for assay [17] is Rattus norvegicus. Put plainly: Antiarthritic effect in IL-1beta-stimulatedspleen adherent cells isolated from Lewis rat adjuvant-induced arthritis model assessed as reduction in RANTES production pre-incubated with compound for 30 mins before stimulation with IL-1beta for 48 hrs by multiplex assay. To be noted: Spleen. The assay is classed as functional, tissue-based.

The test system of assay [18] is Rattus norvegicus. The assay is described as follows: Antiarthritic effect in Lewis rat adjuvant-induced arthritis model spleen adherent cells restimulated with sonicated Mtb post isolation assessed as reduction in CCR5 expression at 200 ug, ip starting from arthritis onset and continued uninterrupted until study end by qPCR. It counts as functional, organism-based. A digest of the protocol: (§3)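 From onset of Mtb-induced arthritis, rats received 200 μg/rat i.p. daily or vehicle. Spleen adherent cells harvested on d 18 (1.5–2.0 × 10^6 cells/well) were cultured in medium or with sonicated Mtb (10 μg/ml) for 24 h. Receptor mRNA was quantified by qPCR after TRIzol RNA isolation and cDNA synthesis, normalized to HGPRT and reported as relative message.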

The subject of assay [19] is Rattus norvegicus. Put plainly: Antiarthritic effect in Lewis rat adjuvant-induced arthritis model spleen adherent cells restimulated with sonicated Mtb post isolation assessed as reduction in CXCR4 expression at 200 ug, ip starting from arthritis onset and continued uninterrupted until study end by qPCR. It counts as functional, organism-based. A digest of the protocol:
as §3

Assay [20] has as its system Rattus norvegicus. Put plainly: Increase in CCR1 expression in Lewis rat adjuvant-induced arthritis model spleen adherent cells restimulated with sonicated Mtb post isolation at 200 ug, ip starting from arthritis onset and continued uninterrupted until study end by qPCR relative baseline expression. It counts as functional, organism-based. A digest of the protocol:
as §3
A general note: In qPCR the cycle at which signal appears reflects the starting amount.

In assay [21] the test system is Rattus norvegicus. Put plainly: Antiarthritic effect in Lewis rat adjuvant-induced arthritis model spleen adherent cells restimulated with sonicated Mtb post isolation assessed as reduction in CCR2 expression at 200 ug, ip starting from arthritis onset and continued uninterrupted until study end by qPCR. It counts as functional, organism-based. In outline:
as §3

Assay [22] relates to Rattus norvegicus. Put plainly: Antiarthritic effect in Lewis rat adjuvant-induced arthritis model spleen adherent cells restimulated with sonicated Mtb post isolation assessed as reduction in RANTES production at 200 ug, ip starting from arthritis onset and continued uninterrupted until study end by cytokine multiplex assay. The assay is classed as functional, organism-based. A digest of the protocol:
(§4)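 Mtb-immunized male Lewis rats were dosed 200 μg/rat i.p. daily from arthritis onset (vehicle: 1.2% DMSO/PBS). Spleen adherent cells were prepared on d 18, plated at 1.5 × 10^6/well in 2% FBS medium and restimulated with sonicated Mtb (10 μg/ml) for 24 h. Supernatant chemokines and cytokines were measured by Luminex multiplex. Mean ± SD of triplicates from 4–5 rats.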

The subject of assay [23] is Rattus norvegicus. The assay is described as follows: Antiarthritic effect in Lewis rat adjuvant-induced arthritis model spleen adherent cells restimulated with sonicated Mtb post isolation assessed as reduction in TNFalpha production at 200 ug, ip starting from arthritis onset and continued uninterrupted until study end by cytokine multiplex assay. The assay is classed as functional, organism-based. In outline:
as §4

The structures appear in SMILES notation. The source made the active and inactive calls. The rule behind the calls is not given here.

`CC1=C(O)C(=O)C=C2C1=CC=C1[C@@]2(C)CC[C@@]2(C)[C@@H]3C[C@](C)(C(=O)O)CC[C@]3(C)CC[C@]12C` [CELASTROL]: the outcome in the assay on Rattus norvegicus [1], with Rattus norvegicus [2], in the assay with Rattus norvegicus [18], in the assay on Rattus norvegicus [19], with Rattus norvegicus [20] and in the assay on Rattus norvegicus [21] was Active. Also, the result in the assay with Rattus norvegicus [22] and with Rattus norvegicus [23] was Active. Moreover, the result in the assay on Rattus norvegicus [3], with Rattus norvegicus [4], with Rattus norvegicus [5], in the assay with Rattus norvegicus [6], in the assay on Rattus norvegicus [7] and in the assay with Rattus norvegicus [8] was inactive. In addition, in the assay with Rattus norvegicus [9], the outcome was inactive. Also, the Activity result in the assay listed under Rattus norvegicus [10], in the assay listed under Rattus norvegicus [11], in the assay filed under Rattus norvegicus [12], in the assay listed under Rattus norvegicus [13], in the assay filed under Rattus norvegicus [14] and in the assay listed under Rattus norvegicus [15] was “Dose-dependent effect” in each case. Besides, the Activity result in the assay filed under Rattus norvegicus [16] and in the assay filed under Rattus norvegicus [17] was “Dose-dependent effect” each time.
